Legend:
[1] = (§1) Potency against opioid receptor relative to morphine; format: functional
In short: (§2)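 Guinea pig ileal longitudinal muscle, electrically stimulated twitch. Agonist potency taken as IC50 for twitch inhibition and as potency ratio relative to morphine (morphine = 1). Values are means ± SE, with number of experiments.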

[2] = molecular target: T1, Opioid receptors; mu/kappa/delta (Homo sapiens, UniProt P41145+P41143+P35372); experiment: Opioid receptor agonistic potency in guinea pig ileal longitudinal muscle(GPI) preparation; format: functional, Cavia porcellus; details: target entry is the homologue from another species; in short: as §2
T1 sequence (P35372 whole entry, looked up): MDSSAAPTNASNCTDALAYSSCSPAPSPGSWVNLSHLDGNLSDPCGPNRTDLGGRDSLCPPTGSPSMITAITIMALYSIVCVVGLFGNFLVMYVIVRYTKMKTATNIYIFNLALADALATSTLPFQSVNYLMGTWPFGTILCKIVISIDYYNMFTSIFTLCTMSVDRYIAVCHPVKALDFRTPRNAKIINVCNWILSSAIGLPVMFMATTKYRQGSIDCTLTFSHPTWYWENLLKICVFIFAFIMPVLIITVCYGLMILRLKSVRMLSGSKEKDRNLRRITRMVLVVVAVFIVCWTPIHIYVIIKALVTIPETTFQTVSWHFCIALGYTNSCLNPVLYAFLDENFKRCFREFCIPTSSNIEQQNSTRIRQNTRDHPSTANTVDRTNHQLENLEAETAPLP
T1 sequence (P41143 whole entry, looked up): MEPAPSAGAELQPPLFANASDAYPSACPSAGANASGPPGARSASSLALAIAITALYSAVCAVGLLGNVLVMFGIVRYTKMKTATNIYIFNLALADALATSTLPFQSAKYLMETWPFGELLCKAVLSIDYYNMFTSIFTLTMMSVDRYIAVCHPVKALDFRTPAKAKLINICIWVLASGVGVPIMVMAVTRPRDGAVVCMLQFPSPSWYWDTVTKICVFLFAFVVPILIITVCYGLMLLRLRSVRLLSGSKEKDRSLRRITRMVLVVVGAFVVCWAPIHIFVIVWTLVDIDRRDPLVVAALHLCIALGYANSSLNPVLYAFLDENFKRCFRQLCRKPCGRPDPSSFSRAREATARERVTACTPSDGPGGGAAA
T1 sequence (P41145 whole entry, looked up): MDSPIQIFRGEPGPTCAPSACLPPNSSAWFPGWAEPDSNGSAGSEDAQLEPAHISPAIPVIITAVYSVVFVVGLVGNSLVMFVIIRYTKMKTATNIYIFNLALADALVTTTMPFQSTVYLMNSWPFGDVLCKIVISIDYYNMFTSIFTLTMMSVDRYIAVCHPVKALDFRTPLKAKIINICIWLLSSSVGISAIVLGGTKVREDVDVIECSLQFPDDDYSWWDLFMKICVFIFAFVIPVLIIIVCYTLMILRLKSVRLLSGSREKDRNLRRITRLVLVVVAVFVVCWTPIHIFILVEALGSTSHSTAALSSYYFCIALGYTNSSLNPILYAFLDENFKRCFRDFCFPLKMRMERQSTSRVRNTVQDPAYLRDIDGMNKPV

Mus musculus [3] = experiment: Peak antinociceptive potency of compound, 40 min after intracerebro ventricular administration nto mice; format: functional
In short: (§3)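 Male Swiss–Webster mice, tail-flick antinociception. Compounds given icv, iv or po, with ED50 taken at peak effect. Some ED50s were estimated from two dose levels. Where drug was insufficient, an approximate range was based on one dose level.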

Mus musculus [4] = experiment: Peak antinociceptive potency of compound, 40 min after intravenous administration into mice; format: functional; in short: as §3
Mus musculus [5] = experiment: Peak antinociceptive potency of compound, 60 min after peroral administration into mice; format: functional; details: po, 1 h; in short: as §3
Cavia porcellus [6] = species on record: Cavia porcellus; experiment: Antagonistic activity against morphine in guinea pig ileal longitudinal muscle(GPI) preparation; format: functional, Muscle tissue
In short: (§4)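 Guinea pig ileal longitudinal muscle, electrically stimulated twitch. Antagonism measured against morphine. Ke = [antagonist]/(IC50 ratio − 1); the IC50 ratio is morphine IC50 with antagonist over its control IC50 in the same preparation. Values are means ± SE, with number of experiments.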

Cavia porcellus [7] = species on record: Cavia porcellus; experiment: Maximum percent inhibition of electrically stimulated twitch in guinea pig ileal longitudinal muscle(GPI) preparation; format: functional; details: Muscle tissue
In short: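 Guinea pig ileal longitudinal muscle, electrically stimulated. Maximum percent inhibition of the twitch determined at 1 μM. Values are means ± SE, with number of experiments.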

Mus musculus [8] = experiment: Peak antinociceptive potency of compound, 40 min after intracerebro ventricular administration into mice; format: functional; in short: as §3
[9] = molecular target: T1, Opioid receptors; mu/kappa/delta; experiment: as §1; format: functional; details: Cavia porcellus; in short: as §2
Mus musculus [10] = experiment: Peak antinociceptive potency of compound, 20 min after intracerebro ventricular administration into mice; format: functional; in short: as §3
Cavia porcellus [11] = species on record: Cavia porcellus; experiment: Antagonistic activity against morphine in guinea pig ileal longitudinal muscle(GPI) preparation; Agonism was too strong to test for antagonism; format: functional; details: Muscle tissue, filed as agonist; in short: as §4
Mus musculus [12] = experiment: Antagonistic potency, 60 min after intracerebro ventricular administration of compound (0.01n mol), in mice (tail flick assay); format: functional; details: central, 1 h
In short: (§5)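 Male Swiss–Webster mice, tail-flick antinociception. Morphine given sc and tested 30 min after injection. Antagonist given icv (0.01 nmol), iv (18.3 μmol/kg) or po (91.7 μmol/kg), timed so both drugs were at peak (antagonist peaks 60, 90 and 120 min).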

Mus musculus [13] = experiment: Antagonistic potency, 90 min after […] administration of compound (18.3 u mol/kg), in mice (tail flick assay); format: functional; details: 1.5 h; in short: as §5
Mus musculus [14] = experiment: Dose required to produce equivalent antagonism of morphine activity after peroral administration of compound; format: functional
In short: (§6)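 Mouse tail-flick assay against sc morphine. Antagonist dosed icv, iv or po. Equiactive dose calculated as the dose required to double the morphine ED50, [dose/(DR − 1)]. icv doses were also expressed per kg body weight.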

Mus musculus [15] = experiment: Peak effect of agonistic potency 10 min after intracerebro ventricular administration, in mice (acetic acid writhing assay); format: functional
In short: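 Mouse acetic acid writhing assay. Compound given icv or po. […] Expressed as nmol/mouse (icv) or […] (po).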

[16] = Antagonistic potency, 120 min after […] administration of compound (91.7 u mol/kg), in mice (tail flick assay); format: functional; in short: as §5
[17] = Antagonistic potency, 90 min after intravenous administration of compound (18.3 u mol/kg), in mice (tail flick assay); format: functional; in short: as §5
[18] = Antagonistic potency,60 min after intracerebro ventricular administration of compound ([…]), in mice (tail flick assay); format: functional; in short: as §5
Mus musculus [19] = experiment: Dose required to produce equivalent antagonism of morphine activity after intravenous administration of compound; format: functional; in short: as §6
Mus musculus [20] = experiment: Antagonistic potency, 120 min after […] administration of compound (91.7u mol/kg), in mice (tail flick assay); format: functional; details: 2 h; in short: as §5
Mus musculus [21] = experiment: Peak antinociceptive potency of compound, 20 min after intravenous administration into mice; format: functional; in short: as §3

CN1CC[C@]23c4c5ccc(O)c4O[C@H]2C(NC(=O)/C=C/C(=O)O)CC[C@@]3(O)[C@H]1C5 (some centres not stated)
Ratio [1]: 1.5 | IC50 [2]: 130 nM

CN1CC[C@]23c4c5ccc(O)c4O[C@H]2C(NC(=O)CCC(=O)O)CC[C@@]3(O)[C@H]1C5 (some centres not stated)
ED50 (Mus musculus [3]): 0.27 nM mouse-1 | ED50 (Mus musculus [4]): 9.8 µmol/kg | ED50 (Mus musculus [5]): 30.3 µmol/kg | Ratio [1]: 1.6 | IC50 [2]: 144 nM

O=C(O)CNC1CC[C@@]2(O)[C@H]3Cc4ccc(O)c5c4[C@@]2(CCN3CC2CC2)[C@H]1O5 (some centres not stated)
Ke (Cavia porcellus [6]): 24.4 nM | IC50 (Cavia porcellus [7]): 37 nM

O=C(O)/C=C/C(=O)NC1CC[C@@]2(O)[C@H]3Cc4ccc(O)c5c4[C@@]2(CCN3CC2CC2)[C@H]1O5 (some centres not stated)
Ke (Cavia porcellus [6]): 8.4 nM | IC50 (Cavia porcellus [7]): 6 nM

O=C(O)CCCC(=O)NC1CC[C@@]2(O)[C@H]3Cc4ccc(O)c5c4[C@@]2(CCN3CC2CC2)[C@H]1O5 (some centres not stated)
Ke (Cavia porcellus [6]): 28 nM | IC50 (Cavia porcellus [7]): 41 nM

CN1CC[C@]23c4c5ccc(O)c4O[C@H]2C(NC(=O)COCC(=O)O)CC[C@@]3(O)[C@H]1C5 (some centres not stated)
ED50 (Mus musculus [8]): 0.25 nM mouse-1 | ED50 (Mus musculus [4]): < 20 µmol/kg | ED50 (Mus musculus [5]): > 25 µmol/kg | Ratio [9]: 3.1 | IC50 [2]: 27 nM

O=C(O)COCC(=O)NC1CC[C@@]2(O)[C@H]3Cc4ccc(O)c5c4[C@@]2(CCN3CC2CC2)[C@H]1O5 (some centres not stated)
Ke (Cavia porcellus [6]): 6.2 nM | IC50 (Cavia porcellus [7]): 38 nM

CN1CC[C@]23c4c5ccc(O)c4O[C@H]2C(NC(=O)C(N)CC(=O)O)CC[C@@]3(O)[C@H]1C5 (some centres not stated)
ED50 (Mus musculus [10]): 1110.44 nM mouse-1 | ED50 (Mus musculus [4]): < 20 µmol/kg | Ratio [1]: 6.1 | IC50 [2]: 31 nM

NC(CC(=O)O)C(=O)NC1CC[C@@]2(O)[C@H]3Cc4ccc(O)c5c4[C@@]2(CCN3CC2CC2)[C@H]1O5 (some centres not stated)
Ke (Cavia porcellus [11]): Agonism was too strong to test for antagonism | ED50 (Mus musculus [12]): 58 µmol/kg | ED50 (Mus musculus [13]): 168 µmol/kg | Dose (Mus musculus [14]): 45.85 µM/kg | ED50 (Mus musculus [15]): 0.024 nM mouse-1 | Dose ratio [16]: 3 | Dose ratio [17]: 12.2 | Dose ratio [18]: 4.2 | IC50 (Cavia porcellus [7]): 7.4 nM | Dose (Mus musculus [19]): 1.63 µM/kg | ED50 (Mus musculus [20]): 41.4 µmol/kg

CN1CC[C@]23c4c5ccc(O)c4O[C@H]2C(NC(=O)/C=C\C(=O)O)CC[C@@]3(O)[C@H]1C5 (some centres not stated)
ED50 (Mus musculus [10]): 0.17 nM mouse-1 | ED50 (Mus musculus [21]): 11 µmol/kg | ED50 (Mus musculus [5]): 20 µmol/kg | Ratio [1]: 2.6 | IC50 [2]: 39 nM

O=C(O)CCC(=O)NC1CC[C@@]2(O)[C@H]3Cc4ccc(O)c5c4[C@@]2(CCN3CC2CC2)[C@H]1O5 (some centres not stated)
Ke (Cavia porcellus [6]): 24.8 nM | IC50 (Cavia porcellus [7]): 56 nM
